Measured values as given in ChEMBL document CHEMBL5352507, “Discovery of a Pan-Melanocortin Receptor Antagonist [Ac-DPhe(pI)-Arg-Nal(2')-Orn-NH2] at the MC1R, MC3R, MC4R, and MC5R that Mediates an Increased Feeding Response in Mice and a 40-Fold Selective MC1R Antagonist [Ac-DPhe(pI)-DArg-Nal(2')-Arg-NH2]” (J Med Chem, 2023).
Calls of active or inactive are those of the source. The calls are words filed in the database; no cut-off is given here. Bridge positions count the residues as written; N and C are the ends. Square brackets hold non-standard residues; d marks the D form. Peptide text beside a SMILES is read from it. dPhe(4-I) = N[C@H](Cc1ccc(I)cc1)C(=O)O; 2Nal = N[C@@H](Cc1ccc2ccccc2c1)C(=O)O; hArg = N=C(N)NCCCC[C@H](N)C(=O)O; Cit = NC(=O)NCCC[C@H](N)C(=O)O; Orn = NCCC[C@H](N)C(=O)O; Dab = NCC[C@H](N)C(=O)O; Dap = NC[C@H](N)C(=O)O

Key:
[1] = molecular target: T1, Melanocyte-stimulating hormone receptor (Mus musculus, UniProt Q01727); test: Binding affinity to mouse MC1R expressed in HEK293 cells coexpressing CRE/beta-galactosidase assessed as inhibition constant; assay type: cell-based
T1 sequence (Q01727 whole entry): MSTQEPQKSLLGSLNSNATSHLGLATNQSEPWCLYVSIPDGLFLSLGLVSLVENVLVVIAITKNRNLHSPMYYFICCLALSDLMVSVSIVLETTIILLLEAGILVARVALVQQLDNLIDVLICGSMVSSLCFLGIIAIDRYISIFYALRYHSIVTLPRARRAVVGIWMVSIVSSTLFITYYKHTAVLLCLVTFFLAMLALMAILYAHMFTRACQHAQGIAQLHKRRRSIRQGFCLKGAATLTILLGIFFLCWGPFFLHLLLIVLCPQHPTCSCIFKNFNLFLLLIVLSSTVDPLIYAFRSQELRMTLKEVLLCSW

Melanocortin receptor 5 [2] = molecular target: T2, Melanocortin receptor 5 (Mus musculus, UniProt P41149); test: Agonist activity against mouse MC5R expressed in HEK293 cells assessed as increase in cAMP level incubated for 2 hrs by AlphaScreen assay; assay type: functional, cell-based
T2 sequence (P41149 whole entry): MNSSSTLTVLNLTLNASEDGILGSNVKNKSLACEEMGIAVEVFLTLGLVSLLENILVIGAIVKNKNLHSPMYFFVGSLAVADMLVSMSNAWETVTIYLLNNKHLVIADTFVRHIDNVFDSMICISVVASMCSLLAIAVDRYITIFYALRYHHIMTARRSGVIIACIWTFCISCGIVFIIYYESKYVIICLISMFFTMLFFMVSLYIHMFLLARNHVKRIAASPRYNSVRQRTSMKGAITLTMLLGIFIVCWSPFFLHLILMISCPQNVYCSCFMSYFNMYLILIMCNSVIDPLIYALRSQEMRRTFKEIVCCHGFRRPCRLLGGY

Melanocortin receptor 4 [3] = molecular target: T3, Melanocortin receptor 4 (Mus musculus, UniProt P56450); test: Agonist activity against mouse MC4R expressed in HEK293 cells assessed as increase in cAMP level incubated for 2 hrs by AlphaScreen assay; assay type: functional, cell-based
T3 sequence (P56450 whole entry): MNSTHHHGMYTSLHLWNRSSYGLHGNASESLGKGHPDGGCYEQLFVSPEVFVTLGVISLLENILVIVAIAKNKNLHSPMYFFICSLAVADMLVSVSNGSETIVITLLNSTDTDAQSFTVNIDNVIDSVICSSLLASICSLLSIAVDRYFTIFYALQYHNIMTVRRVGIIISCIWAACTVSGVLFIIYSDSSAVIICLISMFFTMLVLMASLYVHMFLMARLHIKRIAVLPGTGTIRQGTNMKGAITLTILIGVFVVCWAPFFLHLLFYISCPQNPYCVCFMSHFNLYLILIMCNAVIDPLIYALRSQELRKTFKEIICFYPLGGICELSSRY

Melanocortin receptor 3 [4] = molecular target: T4, Melanocortin receptor 3 (Mus musculus, UniProt P33033); test: Agonist activity against mouse MC3R expressed in HEK293 cells assessed as increase in cAMP level incubated for 2 hrs by AlphaScreen assay; assay type: functional, cell-based
T4 sequence (P33033 whole entry): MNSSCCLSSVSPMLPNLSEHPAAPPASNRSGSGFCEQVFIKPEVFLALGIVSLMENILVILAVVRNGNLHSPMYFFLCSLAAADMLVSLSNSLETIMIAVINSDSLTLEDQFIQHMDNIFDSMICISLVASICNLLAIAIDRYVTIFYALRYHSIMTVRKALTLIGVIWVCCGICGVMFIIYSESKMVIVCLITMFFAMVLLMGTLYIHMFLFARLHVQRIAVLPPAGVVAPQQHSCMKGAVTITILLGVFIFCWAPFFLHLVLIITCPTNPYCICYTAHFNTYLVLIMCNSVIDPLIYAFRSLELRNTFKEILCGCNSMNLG

[5] = Toxicity in C57BL/6J mouse assessed as reduction in body weight at 10 to 15 nmol per mouse, IT measured for 24 to 48 hrs; conditions: in vivo, other, dose lower 10 nmol, time lower 24 hrs, dose upper 15 nmol, time upper 48 hrs
Outline: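 Wild-type male and female mice (129/Sv×C57BL/6J) in a crossover design, given 10 or 15 nmol intrathecally in 5 μL DMSO/water vehicle. Body weight recorded at 0, 24 and 48 h and compared with vehicle-treated controls.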

Mus musculus [6] = test: In vivo antagonist activity MC4R in wild type C57BL/6J mouse assessed as increase in food intake at 15 nmol per mouse, IT administered directly into the spinal canal and measured for 2 to 6 hrs; assay type: functional, organism-based; conditions: time 2-6 hrs
Outline: (§1)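 Wild-type male and female mice (mixed 129/Sv×C57BL/6J, in-house colony) on a reversed 12-h light/dark cycle with chow ad libitum. Crossover design with 6–7 days between treatments. […] Cumulative food intake weighed at 0–72 h. n ≥ 8 per group; two-way ANOVA against vehicle.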

Mus musculus [7] = test: In vivo antagonist activity MC4R in wild type C57BL/6J mouse assessed as increase in food intake at 10 nmol per mouse, IT administered directly into the spinal canal and measured for 4 to 6 hrs; assay type: functional, organism-based; conditions: time 4-6 hrs; outline: as §1
Mus musculus [8] = test: In vivo antagonist activity MC4R in wild type C57BL/6J mouse assessed as increase in food intake at 10 to 15 nmol per mouse, IT administered directly into the spinal canal and measured for 24 hrs; assay type: functional, organism-based; conditions: dose 10-15 nmol; outline: as §1
[9] = molecular target: T1, Melanocyte-stimulating hormone receptor; test: Partial agonist activity against mouse MC1R expressed in HEK293 cells assessed as increase in cAMP level incubated for 2 hrs by AlphaScreen assay; assay type: functional, cell-based
[10] = molecular target: T1, Melanocyte-stimulating hormone receptor; test: Agonist activity against mouse MC1R expressed in HEK293 cells assessed as increase in cAMP level incubated for 2 hrs by AlphaScreen assay; assay type: functional, cell-based
Melanocortin receptor 5 [11] = molecular target: T2, Melanocortin receptor 5; test: Binding affinity to mouse MC5R expressed in HEK293 cells coexpressing CRE/beta-galactosidase assessed as inhibition constant; assay type: cell-based
Melanocortin receptor 4 [12] = molecular target: T3, Melanocortin receptor 4; test: Binding affinity to mouse MC4R expressed in HEK293 cells assessed as inhibition constant by schild plot analysis; assay type: cell-based
[13] = molecular target: Melanocyte-stimulating hormone receptor (Homo sapiens, UniProt Q01726); test: Binding affinity to human MC1R
Chain of Melanocyte-stimulating hormone receptor (Homo sapiens, UniProt Q01726) (Q01726 whole entry): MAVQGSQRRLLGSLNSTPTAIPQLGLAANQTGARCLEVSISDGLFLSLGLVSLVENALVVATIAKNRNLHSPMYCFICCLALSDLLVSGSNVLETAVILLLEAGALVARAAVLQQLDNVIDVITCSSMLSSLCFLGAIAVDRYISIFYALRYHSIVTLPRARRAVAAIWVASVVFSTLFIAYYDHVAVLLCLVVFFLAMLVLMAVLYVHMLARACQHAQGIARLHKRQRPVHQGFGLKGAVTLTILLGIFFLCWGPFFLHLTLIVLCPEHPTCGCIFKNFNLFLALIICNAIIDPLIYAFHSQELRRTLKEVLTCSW

Melanocortin receptor 3 [14] = molecular target: T4, Melanocortin receptor 3; test: Binding affinity to mouse MC3R expressed in HEK293 cells assessed as inhibition constant by schild plot analysis; assay type: cell-based
[15] = molecular target: T1, Melanocyte-stimulating hormone receptor; test: Binding affinity to mouse MC1R expressed in HEK293 cells assessed as inhibition constant by schild plot analysis; assay type: cell-based
Melanocortin receptor 5 [16] = molecular target: T2, Melanocortin receptor 5; test: Binding affinity to mouse MC5R expressed in HEK293 cells assessed as inhibition constant by schild plot analysis; assay type: cell-based

Row | SMILES | EC50 (Melanocortin receptor 5 [2]) [µM] | EC50 (Melanocortin receptor 4 [3]) [µM] | EC50 (Melanocortin receptor 3 [4]) [µM] | other results
1 | C[C@@H]1NC(=O)[C@H](CC(N)=O)NC(=O)[C@H](Cc2ccccc2)NC(=O)[C@H](Cc2ccccc2)NC(=O)[C@H](CCCN=C(N)N)NC(=O)[C@@H](NC(=O)[C@@H](N)Cc2ccc(O)cc2)CCC(=O)NC[C@@H](C(=O)N[C@@H](Cc2ccc(O)cc2)C(N)=O)NC(=O)[C@H](Cc2ccccc2)NC1=O (H-YERFFNAF[Dap]Y-NH2; lactam 2-9) | – | – | – | Ki [1]: 1.2 µM
2 | CC(=O)N[C@H](Cc1ccc(I)cc1)C(=O)N[C@@H](CCCNC(N)=O)C(=O)N[C@@H](Cc1ccc2ccccc2c1)C(=O)N[C@@H](CCCNC(=N)N)C(N)=O (Ac-[dPhe(4-I)][Cit][2Nal]R-NH2) | > 100 | > 100 | – | –
3 | CC(=O)N[C@H](Cc1ccc(I)cc1)C(=O)N[C@@H](CCCNC(=N)N)C(=O)N[C@@H](Cc1ccc2ccccc2c1)C(=O)N[C@@H](CCCN)C(N)=O (Ac-[dPhe(4-I)]R[2Nal][Orn]-NH2) | – | – | – | Activity [5]: Non-Toxic; Activity (Mus musculus [6]): Active; Activity (Mus musculus [7]): Active; Activity (Mus musculus [8]): inactive
4 | CC(=O)N[C@H](Cc1ccc(I)cc1)C(=O)N[C@@H](CCCNC(=N)N)C(=O)N[C@@H](Cc1ccc2ccccc2c1)C(=O)N[C@@H](CCCNC(N)=O)C(N)=O (Ac-[dPhe(4-I)]R[2Nal][Cit]-NH2) | > 100 | > 100 | > 100 | EC50 [10]: > 100 µM
5 | CC(=O)N[C@H](Cc1ccc(I)cc1)C(=O)N[C@@H](CCC(=O)O)C(=O)N[C@@H](Cc1ccc2ccccc2c1)C(=O)N[C@@H](CCCNC(=N)N)C(N)=O (Ac-[dPhe(4-I)]E[2Nal]R-NH2) | > 100 | > 100 | > 100 | EC50 [10]: > 100 µM
6 | CCCC[C@H](NC(C)=O)C(=O)N[C@H]1CC(=O)NCCCC[C@@H](C(N)=O)NC(=O)[C@@H](Cc2ccc3ccccc3c2)NC(=O)[C@H](CCCNC(=N)N)NC(=O)[C@@H](Cc2ccc3ccccc3c2)NC(=O)[C@H](Cc2cn(C)cn2)NC1=O | – | – | – | Ki (Melanocortin receptor 5 [11]): 0.063 µM
7 | CC(C)[C@H](NC(=O)[C@@H]1CCC(=O)NCC(=O)N[C@@H](C2CCCC2)C(=O)N[C@H](Cc2ccc3ccccc3c2)C(=O)N[C@@H](CCCNC(=N)N)C(=O)N[C@@H](Cc2c[nH]c3ccccc23)C(=O)N1)C(=O)N[C@H](C(=O)NCC(N)=O)C(C)C | – | – | – | Ki [13]: 0.053 µM
8 | CC(=O)N[C@H](Cc1ccc(I)cc1)C(=O)N[C@@H](Cc1c[nH]cn1)C(=O)N[C@@H](Cc1ccc2ccccc2c1)C(=O)N[C@@H](CCCNC(=N)N)C(N)=O (Ac-[dPhe(4-I)]H[2Nal]R-NH2) | > 100 | > 100 | – | Ki (Melanocortin receptor 4 [12]): 0.1 µM
9 | CC(=O)N[C@H](Cc1ccc(I)cc1)C(=O)N[C@@H](CCCNC(=N)N)C(=O)N[C@@H](Cc1ccc2ccccc2c1)C(=O)N[C@@H](Cc1c[nH]cn1)C(N)=O (Ac-[dPhe(4-I)]R[2Nal]H-NH2) | > 100 | > 100 | – | Ki (Melanocortin receptor 3 [14]): 0.1 µM; EC50 [9]: 0.4 µM

More lines, main results first:

Row | EC50 (Melanocortin receptor 5 [2]) [µM] | EC50 (Melanocortin receptor 4 [3]) [µM] | EC50 (Melanocortin receptor 3 [4]) [µM] | SMILES | other results
10 | > 100 | > 100 | > 100 | CC(=O)N[C@H](Cc1ccc(I)cc1)C(=O)N[C@@H](CCCNC(=N)N)C(=O)N[C@@H](Cc1ccc2ccccc2c1)C(=O)N[C@@H](CN)C(N)=O (Ac-[dPhe(4-I)]R[2Nal][Dap]-NH2) | –
11 | > 100 | > 100 | > 100 | CC(=O)N[C@H](Cc1ccc(I)cc1)C(=O)N[C@@H](CCCNC(=N)N)C(=O)N[C@@H](Cc1ccc2ccccc2c1)C(=O)N[C@@H](CCN)C(N)=O (Ac-[dPhe(4-I)]R[2Nal][Dab]-NH2) | EC50 [9]: 1.1 µM
12 | > 100 | > 100 | > 100 | CC(=O)N[C@H](Cc1ccc(I)cc1)C(=O)N[C@@H](CCCN)C(=O)N[C@@H](Cc1ccc2ccccc2c1)C(=O)N[C@@H](CCCNC(=N)N)C(N)=O (Ac-[dPhe(4-I)][Orn][2Nal]R-NH2) | Ki (Melanocortin receptor 4 [12]): 0.1 µM
13 | – | > 100 | – | CC(=O)N[C@H](Cc1ccc(I)cc1)C(=O)N[C@@H](CCCCN)C(=O)N[C@@H](Cc1ccc2ccccc2c1)C(=O)N[C@@H](CCCNC(=N)N)C(N)=O (Ac-[dPhe(4-I)]K[2Nal]R-NH2) | –
14 | > 100 | > 100 | > 100 | CC(=O)N[C@H](Cc1ccc(I)cc1)C(=O)N[C@@H](CN)C(=O)N[C@@H](Cc1ccc2ccccc2c1)C(=O)N[C@@H](CCCNC(=N)N)C(N)=O (Ac-[dPhe(4-I)][Dap][2Nal]R-NH2) | EC50 [10]: > 100 µM; Ki [15]: 0.1 µM
15 | > 100 | > 100 | > 100 | CC(=O)N[C@H](Cc1ccc(I)cc1)C(=O)N[C@@H](CCCNC(=N)N)C(=O)N[C@@H](Cc1ccc2ccccc2c1)C(=O)N[C@@H](CCCCNC(=N)N)C(N)=O (Ac-[dPhe(4-I)]R[2Nal][hArg]-NH2) | Ki (Melanocortin receptor 5 [16]): 1 µM
16 | – | > 100 | – | CC(=O)N[C@H](Cc1ccc(I)cc1)C(=O)N[C@H](CCCCN)C(=O)N[C@@H](Cc1ccc2ccccc2c1)C(=O)N[C@@H](CCCNC(=N)N)C(N)=O (Ac-[dPhe(4-I)][dK][2Nal]R-NH2) | EC50 [10]: > 100 µM
